Platelet DG rel – modulates dense granule release in human platelets | hit rate 0.22% among 300,000 | inhibition, %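 (compounds screened at 7.5 µM in platelet-rich plasma)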 | AID 1663 | human platelet-rich plasma, SFLLRN dense granule ATP release, luminescence;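 active = mean replicate score, as percent of positive control, at or above 50; inconclusive = mean below 50 but at least one replicate at or above 50; inactive = mean and every replicate below 50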
SENP8 block-1 – inhibitors of human SENP8 protease; AID 602440; hit rate 0.64% among 360,000; recombinant SENP8, Nedd8 substrate fluorescence; inhibition, % at 20 µM; Q96LD8; in the data active = inhibition mostly above about 40%, no sharp cut-off; inactive = mostly below about 27%
Target sequence (Q96LD8 whole entry, looked up): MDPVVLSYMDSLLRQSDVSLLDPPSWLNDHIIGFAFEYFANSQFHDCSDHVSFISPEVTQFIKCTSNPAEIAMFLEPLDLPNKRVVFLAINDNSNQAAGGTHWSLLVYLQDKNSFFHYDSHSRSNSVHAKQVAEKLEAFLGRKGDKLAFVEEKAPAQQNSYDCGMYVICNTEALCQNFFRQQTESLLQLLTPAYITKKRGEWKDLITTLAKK
SENP7 block – inhibitors of human SENP7 protease | Q9BQF6 | recombinant SENP7, Z-RLRGG-aminoluciferin luminescence, 40 min | inhibition, % at 5 µM | hit rate 1.5% among 330,000 | AID 434973;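 active = inhibition above about 50% at the single test dose, limit read from the data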
SENP1 FRET inh – SENP1 (human) catalytic domain inhibition. Q9P0U3. hit rate 0.21% among 360,000. inhibition, % at 10 µM. recombinant SENP1 catalytic domain, CyPet-SUMO1-YPet FRET cleavage. AID 624204;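 active = inhibition at least 30% at 10 µM, raw YFP signal under a set limit, fluorescence ratio 0.5 to 1.5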
Target sequence (Q9P0U3 419-644 limits assumed): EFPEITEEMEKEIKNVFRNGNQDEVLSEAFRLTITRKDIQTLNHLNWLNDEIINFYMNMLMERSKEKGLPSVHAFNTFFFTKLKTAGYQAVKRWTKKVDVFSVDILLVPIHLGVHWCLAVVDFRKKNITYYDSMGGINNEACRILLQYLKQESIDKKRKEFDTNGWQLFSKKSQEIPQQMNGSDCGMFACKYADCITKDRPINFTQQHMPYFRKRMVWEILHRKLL
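Assay system: hSENP1 catalytic domain, recombinant. Amount: SENP1 enzyme, 20 pM final. Schedule: 50 min reaction, RT, dark. Technique: FRET, CFP and YFP emission. Control set: no-enzyme wells low, DMSO-plus-enzyme wells high control.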
SENP6 inh – blocks the human protease SENP6; Q9GZR1; Recombinant SENP6 catalytic domain, aminoluciferin luminescence; inhibition, % at 10 µM; hit rate 1.8% among 330,000;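 active = inhibition above about 50% at the single tested dose, limit read from the data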
SENP8 block-2 – inhibitors of human SENP8 protease. hit rate 1.2% among 330,000. purified SENP8, Z-RLRGG-aminoluciferin cleavage, luminescence. Q96LD8. inhibition, % at 10 µM; in the data active = inhibition above about 50%
SENP8 conf – human SENP8 inhibition, confirmed; inhibition, % at 12.5 µM; hit rate 40% among 6,200; Recombinant SENP8, Z-RLRGG-aminoluciferin luminescence, 60 min; shares compounds with SENP7 block;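 active = mean inhibition across replicates above about 50%, limit read from the data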
SENP6 confirm – confirmation of human SENP6 protease inhibitors; recombinant SENP6, Z-RLRGG-aminoluciferin luminescence; inhibition, % at 12.5 µM; shares compounds with SENP7 block; hit rate 58% among 6,200
SENP7 confirm – confirmation of human SENP7 protease inhibitors | shares compounds with SENP7 block | recombinant SENP7, Z-RLRGG-aminoluciferin luminescence, 40 min | inhibition, % at 12.5 µM | hit rate 69% among 6,200 | AID 488917
Casp3 SENP sel – selectivity test for SENP inhibitors: human caspase-3 inhibition. hit rate 60% among 6,200. shares compounds with SENP7 block. inhibition, % at 12.5 µM. purified caspase-3, Z-DEVD-aminoluciferin luminescence, 60 min. AID 488918;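 active = mean inhibition above about 50%, limit read from the data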
Target sequence (P42574 28-227 limits assumed): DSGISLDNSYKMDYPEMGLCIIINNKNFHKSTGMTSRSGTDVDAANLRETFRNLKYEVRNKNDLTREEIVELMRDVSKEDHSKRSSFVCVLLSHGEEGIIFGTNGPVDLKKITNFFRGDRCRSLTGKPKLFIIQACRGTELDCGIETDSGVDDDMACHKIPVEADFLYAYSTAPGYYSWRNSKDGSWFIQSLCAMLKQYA
SENP luc ctr – counter-screen for SENP inhibitors: luminescence interference. shares compounds with SENP7 block. inhibition, % at 12.5 µM. Pre-incubated SENP8/Z-RLRGG-aminoluciferin, luciferase luminescence interference. AID 488919. hit rate 39% among 6,200;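 active = mean inhibition above about 50% when retested at one dose, limit read from the data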
A number is an active result; n = inactive; u = inconclusive; x = no result shown. An excerpt weighted towards active compounds, which were near 2.6% of everything screened.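 The calls were made as follows, unless noted: active = mean inhibition above about 50% in the one-dose retest (limit read from the data); inactive = the rest.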

SMILES | Platelet DG rel | SENP8 block-1 | SENP7 block | SENP1 FRET inh | SENP6 inh | SENP8 block-2 | SENP8 conf | SENP6 confirm | SENP7 confirm | Casp3 SENP sel | SENP luc ctr
COCCn1c(N)c(C(=O)OCc2ccccc2)c2nc3ccccc3nc21 | n | n | n | n | 73 | 61 | n | n | n | n | n
O=C(NNC(=O)c1ccc(NC(=O)c2ccccc2)cc1)c1ccc(F)cc1 | n | n | n | n | n | n | x | x | x | x | x
O=C(Nc1cccc(Cl)c1)Nc1ccc2c(c1)OCO2 | n | n | 74.6 | n | 82.7 | 60.8 | n | 76.6 | 94.3 | 55.8 | n
COc1cc(Br)c(C2CC(=O)Nc3cc(OC)c(OC)cc32)cc1OC (stereo not drawn) | n | n | n | n | n | n | x | x | x | x | x
O=C(NC1=NCCS1)c1cc2ccccc2o1 | n | n | 60.3 | n | 52.5 | n | n | n | 81.3 | 77.1 | 58.1
COc1cc(-c2ccc(Nc3ccccc3C(=O)O)c(OC)c2)ccc1Nc1ccccc1C(=O)O | x | n | n | n | 74 | 60 | n | 55 | n | n | 69
O=C(Nc1ccc2c(c1)OCO2)c1noc2c1CCCC2 | n | n | 81 | n | 88 | 78 | 85 | 86 | 98 | 91 | n
Cc1csc(NC(=O)COc2ccc3c(c2)CCC3)n1 | x | n | 84 | n | 82 | 74 | 81 | 80 | 96 | 80 | n
COc1ccc(NC(=O)c2scc(S(=O)(=O)C(C)C)c2N)cc1 | n | n | 86 | n | 66 | 59 | 68 | 66 | 89 | 82 | 68
Cc1cc(C(=O)N/N=C/C=C/c2ccccc2)c(C)o1 | n | n | n | n | n | n | x | x | x | x | x
CCOC(=O)N1CCN(C(=O)CCN2C(=O)/C(=C\c3ccccc3OC)SC2=S)CC1 | n | n | n | n | n | n | x | x | x | x | x
Cc1occc1C(=O)Nc1cccc(Cl)c1Cl | n | n | n | n | n | n | x | x | x | x | x
Nc1nc2ccccc2n1C(=O)c1ccco1 | n | n | x | n | x | x | x | x | x | x | x
CC(=C\c1ccccc1)/C=C1/SC(=S)N(CCC(=O)O)C1=O | n | n | n | n | 91.2 | 88.6 | n | 91.9 | 94.3 | 80.0 | 50.9
Cc1csc(NC(=O)c2cccs2)n1 | n | n | n | n | n | n | x | x | x | x | x
Cc1ccc(-c2nc3cc(NC(=O)C(C)C)ccc3o2)cc1 | n | n | 84 | n | 76 | n | n | n | n | n | n
COc1ccc(NC(=O)N(C)C[C@H]2Oc3ncc(Br)cc3C(=O)N([C@H](C)CO)C[C@@H]2C)cc1 | x | n | x | n | x | x | x | x | x | x | x
COC(=O)C[C@@H]1C=C[C@H](NC(=O)Nc2ccc(OC)cc2)[C@@H](CO)O1 | x | n | x | n | x | x | x | x | x | x | x
N/C(=N\OC(=O)Nc1ccc(Cl)cc1)c1ncc(C(F)(F)F)cc1Cl | n | n | n | n | n | n | x | x | x | x | x
Cc1ccc(OCCC(=O)OC(C)C(=O)NC2CC2)cc1 (stereo not drawn) | n | n | n | n | n | n | x | x | x | x | x
CCc1ccc(S(=O)(=O)/N=C2/C=C(Sc3ncn[nH]3)C(=O)c3ccccc32)cc1 | x | n | x | n | x | x | x | x | x | x | x
O=C(c1ccncc1)N(c1ccc(N2CCOCC2)cc1)C(c1ccccc1)c1nc2ccccc2[nH]1 (stereo not drawn) | x | n | x | n | x | x | x | x | x | x | x
Nc1ncnc2c1ncn2C1OC(CO)C2OC21 (stereo not drawn) | x | n | x | n | x | x | x | x | x | x | x
CCCCNc1c(-c2ccc(SC(C)CC)cc2)nc2cnccn12 (stereo not drawn) | x | n | n | n | n | n | x | x | x | x | x
CCCCNC(=O)c1nc(C2CCN(S(=O)(=O)c3c(OC)cccc3OC)CC2)oc1-c1ccccc1 | x | n | x | n | x | x | x | x | x | x | x
SMILES | Platelet DG rel | SENP8 block-1 | SENP7 block | SENP1 FRET inh | SENP6 inh | SENP8 block-2 | SENP8 conf | SENP6 confirm | SENP7 confirm | Casp3 SENP sel | SENP luc ctr
O=C(OCC(=O)N1CCc2ccccc21)c1ccccc1[N+](=O)[O-] | x | n | 91 | n | 87 | 86 | 94 | 94 | 102 | 95 | 74
COc1ccc2cc1Oc1ccc(cc1)C[C@H]1c3c(cc(OC)c4c3Oc3c(ccc5c3[C@H](C2)N(C)CC5)O4)CCN1C | x | n | n | n | n | n | x | x | x | x | x
COc1ccc(NC(=O)Nc2nccs2)cc1 | n | n | 56 | n | 74 | n | n | n | 80 | 77 | 63
CC(=O)Nc1ccc(-c2csc(NC(=O)C3=COCCO3)n2)cc1 | n | n | n | n | n | n | x | x | x | x | x
Nc1nc(Nc2ccccc2F)sc1C(=O)c1ccccc1 | n | n | n | n | 72 | 59 | 74 | 69 | 86 | n | 76
CC(C(=O)NC1CCCC1)n1c(C2CCCC2)nc2ccccc21 (stereo not drawn) | x | n | x | n | x | x | x | x | x | x | x
COc1c(Cl)cccc1-c1cn2ccccc2n1 | n | n | 93 | n | 93 | 89 | 93 | 93 | 101 | 92 | n
Clc1cccc(-c2cc3nc4c(c(NCc5ccco5)n3n2)CCCC4)c1 | n | n | n | n | 81.1 | 52.6 | n | n | n | n | n
Cn1cccc1C(=O)NCC1COc2ccccc2O1 (stereo not drawn) | x | n | n | n | n | n | x | x | x | x | x
Cn1cccc1C(=O)NCCc1ccc(Cl)cc1 | n | n | 55 | n | 62 | n | n | n | 82 | 72 | 58
O=C(Nc1ccc(F)cc1)c1cc(S(=O)(=O)N2CCCCC2)cs1 | n | n | n | n | n | n | x | x | x | x | x
COc1cc(-c2nnc(-c3cccs3)o2)cc(OC)c1OC | n | n | n | n | n | n | x | x | x | x | x
COc1cc(OC)c(NC2=CC(=O)C(=O)c3ccccc32)cc1Cl | n | n | 53 | n | 79 | 70 | n | 87 | 73 | n | n
COc1ccc(N=Cc2c(O)c3ccccc3oc2=O)cc1 | n | n | 90 | n | 91 | n | 70 | 74 | 84 | 66 | n
COc1ccc(-c2cc3ncnc(Cl)c3s2)cc1 | n | n | n | n | 83 | 84 | n | n | n | n | n
C(#Cc1c(-c2ccsc2)sc2ccccc12)c1ccsc1 | x | n | n | n | n | n | x | x | x | x | x
Cc1cccn2c(CNCCCOc3cccnc3)c(C(=O)N3CCOCC3)nc12 | n | n | n | n | n | n | x | x | x | x | x
Cc1cccc(C(=O)O/N=C/c2ccc(Br)cc2)c1 | n | n | 62 | n | 68 | 61 | n | 74 | 88 | 61 | n
O=C(O)c1ccc(/C=N\Nc2ccccn2)cc1 | 52.8 | n | 94.9 | n | 91.7 | 88.8 | 94.6 | 96.0 | 101.8 | 98.2 | 88.9
